From PubChem BioAssay
MsrA act: activates bovine MsrA enzyme; AID 602163; actives 0.3% (n = 360,000); activation, % at 10.6 µM; purified bovine MsrA, absorbance read-out; in the data active = activation above about 7.5%;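 also: 0% = vehicle and 100% = reference activator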
MC4R antag cAMP: antagonists of human melanocortin 4 receptor (MC4R); MC4R-expressing cells, MTII-stimulated cAMP, LANCE TR-FRET; P32245; inhibition, % at 6.5 µM; actives 0.48% (n = 360,000);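 active = inhibition above its plate's cutoff, the mean of tested wells on that plate plus 3 SD, cut at about 29% in these data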;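 also: 0% = Melanotan II alone and 100% = Melanotan II plus saturating MCL0020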
Target sequence (P32245 whole entry, looked up): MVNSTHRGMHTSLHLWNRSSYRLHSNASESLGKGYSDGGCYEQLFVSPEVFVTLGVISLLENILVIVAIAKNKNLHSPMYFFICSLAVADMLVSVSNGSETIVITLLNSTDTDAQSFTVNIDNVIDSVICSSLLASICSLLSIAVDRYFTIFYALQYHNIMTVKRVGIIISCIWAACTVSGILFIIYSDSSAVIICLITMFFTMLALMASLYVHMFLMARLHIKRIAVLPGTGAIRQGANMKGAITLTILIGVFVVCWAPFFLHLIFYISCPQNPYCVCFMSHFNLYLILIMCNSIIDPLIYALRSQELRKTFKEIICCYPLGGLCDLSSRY
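Material – human MC4R-expressing U2OS cells · Repeats – no replicates · Detection – TR-FRET with Eu-cAMP and labeled anti-cAMP, 671 nm · Times – compound 30 min, challenge 1 h, detection 1 h · Compound – single nominal compound dose of 6.5 µM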
MsrA inhibitor: inhibits bovine methionine sulfoxide reductase A; AID 651718; inhibition, % at 15.5 µM; actives 0.75% (n = 360,000); purified bovine MsrA, absorbance read-out;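 also: 0% = vehicle wells with enzyme and 100% = reference inhibitor wells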
MC4R ag barr: activates human MC4R beta-arrestin recruitment; P32245; U2OS MC4R beta-arrestin complementation, luminescence; percent of melanotan II response, DMSO zero; activation, % at 8.9 µM; actives 0.98% (n = 360,000);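 active = activation above a per-plate cutoff, the mean activation of sample wells on that plate plus 3 SD, cut at about 8% in these data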
MsrA inh confirm: bovine MsrA inhibition, confirmed | purified bovine MsrA, absorbance read-out | shares compounds with MsrA inhibitor | actives 41% (n = 2,300) | inhibition, % at 15.5 µM;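 also: coupled to thioredoxin reductase with NADPH and selenocystamine and DMSO as substrate; 0% = vehicle only and 100% = full effect of reference inhibitor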
Numbers without * were called inactive; . = no result shown. Rows were chosen to be rich in hits. Some 2.3% of all compounds tested hit in one or more screens of this group. Rule as the data show it, unless noted: active = inhibition above about 4.5%; inactive = the rest.

SMILES	MsrA act	MC4R antag cAMP	MsrA inhibitor	MC4R ag barr	MsrA inh confirm
CCCc1cc(C(=O)NNC(=S)NCc2ccccc2)cs1	-1	2	3	-1	.
Cc1cccc(C)c1NC(=O)/C(C#N)=C/c1cccs1	-9	9	6.9*	-1	4
Cc1ccc2nc(NC(=O)CN3CCN(c4ccccn4)CC3)sc2c1	-4	8	1	-1	.
Cc1cc(/C=C(/C#N)C(=O)O)c(C)n1CCC(C)C	-6	9	4.8*	-2	3
Cc1cc(/C=C(\C#N)C(=O)O)c(C)n1-c1ccc(Br)cc1	-6	0	7.4*	-1	4.8*
O=C(CCCc1nc2ccccc2s1)N1CCN(c2ccccc2F)CC1	-4	11	-2	-1	.
COC(=O)C1=C(C)N(CC2CC2)C(=NCc2cccc(Cl)c2)N[C@H]1c1ccccc1	0	-3	-3	3	.
Cc1ccc(-c2nc(=S)c3c(n2CC2CCCO2)CC(C)(C)OC3)cc1 (stereo unspecified)	-10	4	4.9*	0	4
CC1(C)CC(=O)C2=C(C1)Nc1ccccc1NC2c1cccnc1 (stereo unspecified)	-13	-1	5.4*	-1	4
COc1ccc(-c2cc3ccc(OCC(C)=O)cc3oc2=O)cc1OC	-4	-4	2	-2	.
O=C1c2ccccc2C(=O)c2c1cccc2N1CCCC1	2	3	36*	-2	0
Cc1cc(C)c(C#N)c(SCC(=O)Nc2ccc(S(=O)(=O)Nc3ncccn3)cc2)n1	-2	3	0	-3	.
COc1ccc(Br)cc1/C=N/n1nnnc1N	-3	6	2	-1	.
COc1ccc(NS(=O)(=O)c2cc(-c3cnc(C4CC4)o3)ccc2C)cc1	-3	-6	11*	-1	7.2*
CCCCn1c(C)cc(/C=C(\C#N)C(=O)O)c1C	-8	2	4	-1	.
O=c1nc(N/N=C/c2ccccn2)cn[nH]1	-2	14	4.7*	1	3
CC(C)Oc1cccc(C(=O)NC(=S)Nc2ccc(Cl)c(C(=O)O)c2)c1	-1	19	0	-1	.
CCSc1nnc(NC(=O)CSc2nccn2-c2cccc(C)c2C)s1	.	.	0	.	.
COc1ccc(CNC(=O)c2[nH]c(C(F)(F)F)nc2-c2ccccc2)cc1OC	-3	.	-2	.	.
COc1ccc(/C=N/N=C2\SCC(=O)N2c2c(C)n(C)n(-c3ccccc3)c2=O)cc1OC	-5	8	5.7*	0	4
Cc1nc(SCC(=O)NC(=O)NCCC(C)C)c2c(-c3cccs3)csc2n1	-7	11	3	3	.
CCOC(=O)N1CCC2(CC1)NC(=O)c1ccccc1N2	-1	1	1	-1	.
CCN(CC)CCCn1c2c(c(SCC(=O)Nc3cccc(C(C)=O)c3)nc1=O)CCC2	-6	-1	0	-1	.
Cc1ccc(S(=O)(=O)N(C)C)cc1NC(=O)COC(=O)/C=C/c1cnc2ccccc2n1	-5	18	-1	-2	.
Cc1cccc(C)c1NC(=O)CN1C(=O)S/C(=C\c2cccn2-c2cccc(C(=O)O)c2)C1=O	-4	2	2	-2	.
SMILES	MsrA act	MC4R antag cAMP	MsrA inhibitor	MC4R ag barr	MsrA inh confirm
COc1cc(NC(=O)c2n[nH]c(=O)c3ccccc23)cc(OC)c1	-2	15	2	-1	.
O=C1CCCc2nc(N3CCCCC3)sc21	-3	-2	5.8*	-1	5.2*
N#Cc1c(-n2cccc2C=O)sc2c1CCCC2	-5	4	11*	-1	10.0*
Nc1ccc(-c2nc3ncccc3o2)c(O)c1	-7	-5	9.8*	-1	7.2*
Cc1ccn2c(C(=O)N/N=C\c3cccs3)c(C)nc2c1	-4	0	7.4*	0	5.8*
CCOC(=O)c1c(C)[nH]c(C(=O)N/N=C/c2ccc(Br)cc2)c1C	-2	-21	2	0	.
O=C(COc1ccccc1[N+](=O)[O-])Nc1cccc(Cl)c1N1CCOCC1	-3	-12	5.9*	-2	2
COc1ccc2[nH]c(C(=O)N/N=C/c3ccc(OC)c(O)c3)cc2c1	-4	-20	7.5*	0	7.8*
CCOc1cc(N2CCOCC2)c(OCC)cc1NC(=O)COc1ccccc1[N+](=O)[O-]	0	25	-1	0	.
Cc1[nH]c(C(=O)N/N=C/c2ccc(C(=O)O)cc2)c(C)c1C(=O)N/N=C/c1ccc(C(=O)O)cc1	-16	-11	9.9*	3	9.4*
COc1cccc(Nc2nc3cc(OC)ccc3cc2C#N)c1	-2	7	17*	2	13*
C/C(=N\NC(=O)c1cccs1)c1c(O)cc(C)oc1=O	-4	8	0	-5	.
Cc1ccc(-c2nc3ncccc3o2)cc1N	-4	4	1	0	.
CS(=O)(=O)NCCCNc1ccc(C(F)(F)F)cc1[N+](=O)[O-]	-7	1	2	0	.
COc1ccc(CCn2c(C)cc(C(=O)COC(=O)c3cnc(C)cn3)c2C)cc1	-1	-2	1	0	.
Cc1c(N2C(=O)CS/C2=N\N=C\c2ccc(Cl)cc2)c(=O)n(-c2ccccc2)n1C	-3	-4	1	-1	.
Cc1ncsc1C(=O)Nc1nc2c(s1)CC(C)CC2 (stereo unspecified)	-11	5	6.3*	1	1
Cc1cc(=O)[nH]c(SCC(=O)Nc2nc(-c3ccccc3)cs2)n1	-2	3	0	1	.
Nc1cccc(C(=O)OCC(=O)c2ccccc2)c1	-3	7	0	0	.
CCn1c(Sc2nc(C)nc3scc(-c4cccs4)c23)n[nH]c1=O	-7	-3	10*	-2	10.0*
CCOC(=O)C(=CNc1ccc(C#N)cc1)C(=O)OCC	-8	-3	7.1*	-1	5.5*
O=C(COC(=O)C1CCN(/C=C/C(=O)C(F)(F)F)CC1)Nc1ccccc1	-3	14	4.8*	-2	1
CCN(CC)CCCN1C(=O)C(=O)/C(=C(/O)c2ccccc2)C1c1cc(OC)ccc1OC (stereo unspecified)	-1	15	19*	1	6.4*
Cc1noc(C)c1COC(=O)c1cccc(S(=O)(=O)N2c3ccccc3CC2C)c1 (stereo unspecified)	1	9	1	-1	.
COc1ccccc1NS(=O)(=O)c1cc(-c2cnc(C3CC3)o2)ccc1C	-4	1	0	0	.
SMILES	MsrA act	MC4R antag cAMP	MsrA inhibitor	MC4R ag barr	MsrA inh confirm
C[C@@H]1ON(C)[C@H]2C[C@H]3c4[nH]c5ccc(-c6ccc7c(c6)OCO7)cc5c4CCN3C[C@@H]12	-1	19	0	2	.
Cc1nonc1C1CCCN1Cc1cn[nH]c1-c1ccc(-c2ccccc2)cc1 (stereo unspecified)	-5	5	29*	-1	22*
COc1ccc(/C=N/NC(=O)c2cccc(NC(=O)c3ccccc3Cl)c2)c(OC)c1	-15	-4	5.3*	3	2
CCCn1c(C)cc(/C=C(\C#N)C(=O)O)c1C	-8	2	6.8*	2	4
CCN(CC)S(=O)(=O)c1ccc(N=Cc2c(C)c(C#N)c(=O)n(C)c2O)cc1	-2	6	5.1*	-1	7.3*
Cc1cc(/C=C(\C#N)C(=O)O)c(C)n1CC1CCCO1 (stereo unspecified)	-1	12	5.2*	-1	6.2*
CCOC(=O)c1ccc(NC(=O)CSc2nnc(CNC(=O)c3ccco3)o2)cc1	-1	2	-1	-2	.
CCN(CC)CCCNc1nc(N)c([N+](=O)[O-])c(NCCO)n1	-3	5	5.1*	0	4.9*
